Converted amounts (≈) assume the structure as drawn. Counter-ions that a name gives are not always drawn. The source made the active and inactive calls. The rule behind the calls is not given here.
Key:
Ribosome [1] = test: Inhibition of ribosome-mediated protein synthesis in rabbit reticulocytes after 60 mins by coupled transcription/translation assay; assay type: subcellular, Oryctolagus cuniculus
How it was run: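 Eukaryotic inhibition used the TNT T7 Quick coupled transcription/translation system with T7 control luciferase DNA. Varied aminoglycoside concentrations were incubated with the 10 µl reaction at 30 °C for 60 min and ice-cooled 5 min. Samples were diluted in the same buffer and luminescence was read on adding luciferase reagent. IC50 was fitted from at least three independent experiments.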

Bacillus subtilis = test: Antibacterial activity against Bacillus subtilis ATCC-6633 by double-microdilution method; assay type: functional, organism-based
[2] = Inhibition of ribosome S30 subunit-mediated protein synthesis in Escherichia coli after 60 mins by coupled transcription/translation assay
How it was run: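 Prokaryotic coupled transcription/translation with a luciferase read-out. Varied aminoglycoside concentrations were incubated with the 10 µl reaction at 37°C for 60 min, then ice-cooled 5 min. Samples were diluted in tris-phosphate (25 mM, pH 7.8), DTT, CDTA, glycerol, Triton X-100 and BSA, and luminescence was read on adding luciferase reagent. IC50 was fitted from at least three independent experiments.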

HFF = test: Cytotoxicity against human HFF cells assessed as cell viability after 48 hrs by XTT based calorimetric assay relative to control
How it was run: (§1)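 Cells seeded at 5,000/well in DMEM with 10% FBS and 1% glutamine at 37 °C, 5% CO₂; after overnight culture, graded aminoglycoside concentrations added for a further 48 hr. XTT viability read-out with 3 hr incubation by optical density, viability expressed relative to untreated cultures; LC50 fitted from concentration-response curves of at least three independent experiments.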

Escherichia coli = test: Antibacterial activity against Escherichia coli R477/100 by microdilution method; assay type: functional
[3] = Selectivity ratio of IC50 for ribosome-mediated protein synthesis in rabbit reticulocytes to IC50 for ribosome S30 subunit-mediated protein synthesis in Escherichia coli
Ribosome [4] = test: Inhibition of ribosome-mediated translation of PCDH15 R3X nonsense mutant gene expressed in rabbit reticulocytes harboring p2luc plasmid after 16 hrs by dual luciferase reporter gene assay; assay type: subcellular; parameters: scale not given: the % may be the effect or the level left
Ribosome [5] = test: Inhibition of ribosome-mediated translation of IDUA Q70X nonsense mutant gene expressed in rabbit reticulocytes harboring p2luc plasmid after 16 hrs by dual luciferase reporter gene assay; assay type: subcellular; parameters: scale not given: the % may be the effect or the level left
Ribosome [6] = test: Inhibition of ribosome-mediated translation of CFTR W1282X nonsense mutant gene expressed in rabbit reticulocytes harboring p2luc plasmid after 16 hrs by dual luciferase reporter gene assay; assay type: subcellular; parameters: scale not given: the % may be the effect or the level left
[7] = (§2) Cytotoxicity against human HEK293 cells assessed as cell viability after 48 hrs by XTT based calorimetric assay; details: HEK293 cells, read-out: LC50; how it was run: as §1
Ribosome [8] = test: Inhibition of ribosome-mediated translation of PCDH15 R245X nonsense mutant gene expressed in rabbit reticulocytes harboring p2luc plasmid after 16 hrs by dual luciferase reporter gene assay; assay type: subcellular; parameters: scale not given: the % may be the effect or the level left
Ribosome [9] = test: Inhibition of ribosome-mediated translation of DMD R3381X nonsense mutant gene expressed in rabbit reticulocytes harboring p2luc plasmid after 16 hrs by dual luciferase reporter gene assay; assay type: subcellular; parameters: scale not given: the % may be the effect or the level left
Ribosome [10] = test: Inhibition of ribosome-mediated translation of CFTR G542X nonsense mutant gene expressed in rabbit reticulocytes harboring p2luc plasmid after 16 hrs by dual luciferase reporter gene assay; assay type: subcellular; parameters: scale not given: the % may be the effect or the level left
HEK293 = test: as §2; details: hek293, 48 h, read-out: LC50 (the source's name); how it was run: as §1
[11] = target: mitochondrial ribosome (Homo sapiens); test: Inhibition of mitochondrial ribosome-mediated protein synthesis in human HeLa cells assessed as {35S]methionine incorporation by autoradiography
HeLa = test: Ratio of compound IC50 to gentamicin IC50 for inhibition of mitochondrial ribosome- protein synthesis in human HeLa cells; assay type: subcellular

CN[C@@H]1[C@@H](O)[C@@H](O[C@@H]2[C@@H](O)[C@H](O[C@H]3O[C@H]([C@@H](C)O)[C@@H](O)[C@H](O)[C@H]3N)[C@@H](N)C[C@H]2N)OC[C@]1(C)O.O=S(=O)(O)O [GENETICIN SULFATE SALT]
IC50 (Ribosome [1]): 2 µM | Activity (Bacillus subtilis): Active | IC50 [2]: 0.01 µM | Activity (HFF): Non-toxic | MIC (Escherichia coli): 9 µM

C[C@H](N)[C@H]1O[C@@H](O[C@@H]2[C@@H](O)[C@H](NC(=O)[C@@H](O)CCN)C[C@H](N)[C@H]2O[C@H]2O[C@H](CO)[C@@H](O)[C@H](O)[C@H]2N)[C@H](O)[C@@H]1O
IC50 (Ribosome [1]): 5.2 µM | Ratio IC50 [3]: 2.3 | IC50 [2]: 2.3 µM | MIC (Escherichia coli): 1070 µM (≈ 608 µg/mL)

C[C@@H](N)[C@H]1O[C@@H](O[C@@H]2[C@@H](O)[C@H](N)C[C@H](N)[C@H]2O[C@H]2O[C@H]([C@@H](C)O)[C@@H](O)[C@H](O)[C@H]2N)[C@H](O)[C@@H]1O
IC50 (Ribosome [1]): 8 µM | Activity (Ribosome [4]): 20% | Ratio IC50 [3]: 4.3 | Activity (Ribosome [5]): 20% | Activity (Ribosome [6]): 20% | CC50 at 48 h [7]: 16500 µM | IC50 [2]: 1.9 µM | Activity (Ribosome [8]): 20% | Activity (Ribosome [9]): 20% | Activity (Ribosome [10]): 20% | MIC (Escherichia coli): 1540 µM (≈ 741 µg/mL)

GENTAMICIN SULFATE [listing 1 of 2 here]
Activity (Ribosome [4]): 20% | Ratio IC50 [3]: 2210 | Activity (Ribosome [5]): 20% | Activity (Ribosome [6]): 20% | Activity (Bacillus subtilis): Active | Activity (Ribosome [8]): 20% | Activity (Ribosome [9]): 20% | Activity (Ribosome [10]): 20% | MIC (Escherichia coli): 6 µM

C[C@@H](O)[C@H]1O[C@H](O[C@H]2[C@H](O[C@@H]3O[C@H](CN)[C@@H](O)[C@H]3O)[C@@H](O)[C@H](N)C[C@@H]2N)[C@H](N)[C@@H](O)[C@@H]1O
Activity (Ribosome [4]): 20% | Ratio IC50 [3]: 15 | Activity (Ribosome [5]): 20% | Activity (Ribosome [6]): 20% | CC50 at 48 h [7]: 22200 µM | IC50 [2]: 1.1 µM | Activity (Ribosome [8]): 20% | Activity (Ribosome [9]): 20% | Activity (Ribosome [10]): 20%

C[C@@H](N)[C@H]1O[C@@H](O[C@@H]2[C@@H](O)[C@H](N)C[C@H](N)[C@H]2O[C@H]2O[C@H](CO)[C@@H](O)[C@H](O)[C@H]2N)[C@H](O)[C@@H]1O
IC50 (Ribosome [1]): 28 µM | Ratio IC50 [3]: 13 | IC50 [2]: 2.1 µM | MIC (Escherichia coli): 4990 µM (≈ 2340 µg/mL)

GENTAMICIN SULFATE [listing 2 of 2 here]
IC50 (Ribosome [1]): 62 µM | CC50 (HEK293): 2500 µM | IC50 [11]: 26 µM

C[C@H](N)[C@H]1O[C@@H](O[C@@H]2[C@@H](O)[C@H](N)C[C@H](N)[C@H]2O[C@H]2O[C@H](CO)[C@@H](O)[C@H](O)[C@H]2N)[C@H](O)[C@@H]1O
IC50 (Ribosome [1]): 16 µM | Ratio IC50 [3]: 7.9 | IC50 [2]: 2 µM | MIC (Escherichia coli): 2660 µM (≈ 1250 µg/mL)

C[C@H](N)[C@H]1O[C@@H](O[C@@H]2[C@@H](O)[C@H](N)C[C@H](N)[C@H]2O[C@H]2O[C@H]([C@@H](C)O)[C@@H](O)[C@H](O)[C@H]2N)[C@H](O)[C@@H]1O
IC50 (Ribosome [1]): 1.5 µM | Activity (Ribosome [4]): 50% | Ratio IC50 [3]: 1.3 | Activity (Ribosome [5]): 50% | Activity (Ribosome [6]): 50% | CC50 at 48 h [7]: 5400 µM | IC50 [2]: 1.1 µM | Activity (Ribosome [8]): 50% | Activity (Ribosome [9]): 50% | Activity (Ribosome [10]): 50% | MIC (Escherichia coli): 768 µM (≈ 371 µg/mL)

NC[C@H]1O[C@@H](O[C@@H]2[C@@H](O)[C@H](N)C[C@H](N)[C@H]2O[C@H]2O[C@H](CO)[C@@H](O)[C@H](O)[C@H]2N)[C@H](O)[C@@H]1O
IC50 (Ribosome [1]): 31 µM | Ratio IC50 [3]: 68 | CC50 at 48 h [7]: 21900 µM | IC50 [2]: 0.5 µM | MIC (Escherichia coli): 790 µM (≈ 359 µg/mL)

C[C@@H](N)[C@H]1O[C@@H](O[C@@H]2[C@@H](O)[C@H](NC(=O)[C@@H](O)CCN)C[C@H](N)[C@H]2O[C@H]2O[C@H]([C@@H](C)O)[C@@H](O)[C@H](O)[C@H]2N)[C@H](O)[C@@H]1O
IC50 (Ribosome [1]): 0.9 µM | Ratio IC50 [3]: 0.5 | Activity (Ribosome [5]): Dose-dependent effect | CC50 at 48 h [7]: 5400 µM | IC50 [2]: 1.8 µM | MIC (Escherichia coli): 384 µM (≈ 224 µg/mL)

C[C@@H](O)[C@H]1O[C@H](O[C@H]2[C@H](O[C@@H]3O[C@H](CN)[C@@H](O)[C@H]3O)[C@@H](O)[C@H](NC(=O)[C@@H](O)CCN)C[C@@H]2N)[C@H](N)[C@@H](O)[C@@H]1O
IC50 (Ribosome [1]): 2.8 µM | Activity (Ribosome [4]): 50% | Ratio IC50 [3]: 2.9 | Activity (Ribosome [5]): 50% | Activity (Ribosome [6]): 50% | CC50 at 48 h [7]: 5800 µM | IC50 [2]: 1 µM | Activity (Ribosome [8]): 50% | Activity (Ribosome [9]): 50% | Activity (Ribosome [10]): 50% | MIC (Escherichia coli): 556 µM (≈ 317 µg/mL)

NC[C@@H]1O[C@H](O[C@H]2[C@@H](O)[C@H](O[C@@H]3[C@@H](O)[C@H](N)C[C@H](N)[C@H]3O[C@H]3O[C@H](CO)[C@@H](O)[C@H](O)[C@H]3N)O[C@@H]2CO)[C@H](N)[C@@H](O)[C@@H]1O [PAROMOMYCIN SULFATE]
IC50 (Ribosome [1]): 57 µM | Ratio IC50 [3]: 1120 | IC50 [2]: 0.05 µM | MIC (Escherichia coli): 22 µM

C[C@H](N)[C@H]1O[C@@H](O[C@@H]2[C@@H](O)[C@H](NC(=O)[C@@H](O)CCN)C[C@H](N)[C@H]2O[C@H]2O[C@H]([C@@H](C)O)[C@@H](O)[C@H](O)[C@H]2N)[C@H](O)[C@@H]1O
IC50 (Ribosome [1]): 0.7 µM | Ratio IC50 [3]: 0.4 | CC50 at 48 h [7]: 5100 µM | IC50 [2]: 1.8 µM | MIC (Escherichia coli): 384 µM (≈ 224 µg/mL)

NCC[C@H](O)C(=O)N[C@@H]1C[C@H](N)[C@@H](O[C@H]2O[C@H](CO)[C@@H](O)[C@H](O)[C@H]2N)[C@H](O[C@@H]2O[C@H](CN)[C@@H](O)[C@H]2O)[C@H]1O
IC50 (Ribosome [1]): 24 µM | Ratio IC50 [3]: 151 | CC50 at 48 h [7]: 5500 µM | IC50 [2]: 0.2 µM | Ratio IC50 (HeLa): 19 | MIC (Escherichia coli): 588 µM (≈ 327 µg/mL)

C[C@@H](N)[C@H]1O[C@@H](O[C@@H]2[C@@H](O)[C@H](NC(=O)[C@@H](O)CCN)C[C@H](N)[C@H]2O[C@H]2O[C@H](CO)[C@@H](O)[C@H](O)[C@H]2N)[C@H](O)[C@@H]1O
IC50 (Ribosome [1]): 4.6 µM | Ratio IC50 [3]: 5.7 | IC50 [2]: 0.8 µM | MIC (Escherichia coli): 1060 µM (≈ 602 µg/mL)

Reference: ChEMBL document CHEMBL2203148, “Increased selectivity toward cytoplasmic versus mitochondrial ribosome confers improved efficiency of synthetic aminoglycosides in fixing damaged genes: a strategy for treatment of genetic diseases caused by nonsense mutations” (J Med Chem, 2012)
